Target: T1, Fatty-acid amide hydrolase 1 (Rattus norvegicus) (UniProt P97612)
T1 sequence (whole entry): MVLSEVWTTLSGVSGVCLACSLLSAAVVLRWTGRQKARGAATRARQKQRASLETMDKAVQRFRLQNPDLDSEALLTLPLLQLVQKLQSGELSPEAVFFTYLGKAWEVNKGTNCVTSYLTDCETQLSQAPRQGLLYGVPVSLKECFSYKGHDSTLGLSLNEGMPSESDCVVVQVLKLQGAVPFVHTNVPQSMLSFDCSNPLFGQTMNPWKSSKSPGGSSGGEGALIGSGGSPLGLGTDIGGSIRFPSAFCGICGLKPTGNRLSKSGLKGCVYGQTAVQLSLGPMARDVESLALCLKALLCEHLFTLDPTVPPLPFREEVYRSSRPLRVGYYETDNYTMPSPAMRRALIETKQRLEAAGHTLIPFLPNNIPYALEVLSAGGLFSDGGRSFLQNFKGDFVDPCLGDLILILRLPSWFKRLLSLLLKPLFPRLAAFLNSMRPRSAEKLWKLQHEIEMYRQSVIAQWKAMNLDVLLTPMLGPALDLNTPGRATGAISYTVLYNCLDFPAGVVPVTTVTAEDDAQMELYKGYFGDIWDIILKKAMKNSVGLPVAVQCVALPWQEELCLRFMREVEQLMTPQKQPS
Assay: Tested for hydrolysis by rat brain microsomal anandamide amidohydrolase (AAH).
Method in brief: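 Substrate at 100 μM (final) with 150 μg rat brain microsomal protein in 50 mM Tris·HCl, 1 mM EDTA, 0.1% BSA, pH 7.4, 37 °C, 15 min with shaking. Stopped with acetonitrile. Products quantified by RP-HPLC: arachidonic acid at 204 nm, or ethanolamine-type amine by OPA precolumn derivatization at 230 nm. Substrate-free blank subtracted. Four experiments in duplicate.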

| Structure (SMILES) | Rate of hydrolysis (nM min-1 mg-1) | Relative rate of hydrolysis |
| --- | --- | --- |
| CCCCC/C=C\C/C=C\C/C=C\C/C=C\CCCC(=O)N(CCO)CCO | 0 |  |
| CCCCC/C=C\C/C=C\C/C=C\C/C=C\CCCC(=O)NC(C)(C)CO | 0.056 | 4.3% |
| CCCCC/C=C\C/C=C\C/C=C\C/C=C\CCCC(=O)Nc1ccccc1O | 2.51 | 193% |
| CCCCC/C=C\C/C=C\C/C=C\C/C=C\CCCC(=O)Nc1cccc(O)c1 | 1.98 | 152% |
| CCCCC/C=C\C/C=C\C/C=C\C/C=C\CCCC(=O)NCCO | 1.3 |  |
| CCCCC/C=C\C/C=C\C/C=C\C/C=C\CCCC(=O)Nc1ccc(CO)cc1 | 0 | 0% |
| CCCCC/C=C\C/C=C\C/C=C\C/C=C\CCC(C)(C)C(=O)NCCO | 0.0094 | 0.7% |
| CCCCC/C=C\C/C=C\C/C=C\C/C=C\CCCC(=O)N[C@@H](C)CC | 0.082 | 6.3% |
| CCCCC/C=C\C/C=C\C/C=C\C/C=C\CCCC(=O)Nc1ccc(O)cc1 | 0.208 | 16% |
| CCCCC/C=C\C/C=C\C/C=C\C/C=C\CCCC(=O)N[C@@H](C)CO | 0.299 |  |
| CCCCC/C=C\C/C=C\C/C=C\C/C=C\CCCC(=O)NC[C@H](C)O | 0.273 | 21% |
| CCCCC/C=C\C/C=C\CCCCCCCC(=O)NCCO | 0.98 |  |
| CCCCCCCCCCCCCCCCCC(=O)NCCO | 0.2 | 15% |
| CCCCC/C=C\C/C=C\C/C=C\C/C=C\CCCC(=O)NC[C@@H](C)O | 1.58 | 121% |
| CCCCC/C=C\C/C=C\C/C=C\C/C=C\CCCC(=O)NC(C)(C)C | 0.022 | 1.8% |
| CCCCC/C=C\C/C=C\C/C=C\C/C=C\CCCC(=O)NCCF | 1.65 | 127% |
| CCCCC/C=C\C/C=C\C/C=C\C/C=C\CCCC(=O)NCC(C)C | 0.025 | 2% |
| CCCCCCCC/C=C\CCCCCCCC(=O)NCCO | 0.79 | 61.1% |
| CCCCC/C=C\C/C=C\C/C=C\C/C=C\CCCC(=O)OCC(O)CO (stereo not drawn) | 3.43 | 264% |
| CCCCC/C=C\C/C=C\C/C=C\C/C=C\CCCC(=O)N(C)CCO | 0 | 0% |
| CCCCC/C=C\C/C=C\CCCCCCCC(=O)N[C@@H](C)CO | 0.27 | 20.5% |
| CCCCC/C=C\C/C=C\C/C=C\C/C=C\CCCC(=O)NC1CCC(O)CC1 (stereo not drawn) | 0.299 | 2% |
| CCCCC/C=C\C/C=C\C/C=C\C/C=C\CCCC(=O)N[C@H](C)CC | 0 | 0% |
| CCCCC/C=C\C/C=C\C/C=C\C/C=C\CCCC(N)=O | 2.85 | 219% |
| CCCCC/C=C\C/C=C\C/C=C\C/C=C\CCCC(=O)OC(CO)CO | 3.27 | 251% |
| CCCCCCCC/C=C\CCCCCCCC(=O)N[C@@H](C)CO | 0.47 | 3.6% |
| CCCCC/C=C\C/C=C\C/C=C\C/C=C\CCCC(=O)N[C@H](C)CO | 0.03 |  |

System: not listed separately
Assay: Ratio of Vmax value and Km value of the compound.
Method in brief: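 Sprague–Dawley rat brain microsomes (105000g pellet) at 0.3 mg/mL protein, 37 °C, pH 7.4, BSA as carrier. Varied substrate concentrations, sampled at least four times within the linear initial range. Arachidonic acid formed measured by RP-HPLC (UV 204 nm, calibration curve). Initial velocity vs substrate concentration fitted to Michaelis–Menten.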

| Structure (SMILES) | Vmax / Km (ml min-1 kg-1) | Vmax / Km (ml min-1 mg-1) |
| --- | --- | --- |
| CCCCC/C=C\C/C=C\C/C=C\C/C=C\CCCC(=O)Nc1ccccc1O | 0.43 |  |
| CCCCC/C=C\C/C=C\C/C=C\C/C=C\CCCC(=O)N[C@@H](C)CO | 0.049 |  |
| CCCCC/C=C\C/C=C\C/C=C\C/C=C\CCCC(N)=O |  | 1.24 |
| CCCCC/C=C\C/C=C\C/C=C\C/C=C\CCCC(=O)N[C@H](C)CO | 0.011 |  |
